Measured values: ChEMBL document CHEMBL3297742, “Tetrahydronaphthyridine and dihydronaphthyridinone ethers as positive allosteric modulators of the metabotropic glutamate receptor 5 (mGlu₅)” (J Med Chem, 2014)
Converted amounts (≈) assume the structure as drawn.

Experiments:
[1] = system: Rattus norvegicus; test: Toxicity in Sprague-Dawley rat assessed as autonomic nervous system deficit at 100 mg/kg, po measured up to 4 hrs by irwin neurological test; format: organism-based; set-up: dose 100 mg/kg, route oral; details: in vivo
How it was run: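 Male Sprague–Dawley rats (250–300 g) scored at baseline, then given vehicle (20% HP-β-CD) or 100 mg/kg po (n = 6 each). Modified Irwin battery repeated at 30 min, 1 h and 4 h; each end point scored 0, 1 or 2; significance taken at p ≤ 0.05.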

[2] = Solubility of the compound in fasted simulated intestinal fluid at pH 7.2 after 24 hrs; format: ADME; details: simulated gi fluid, pH 7.2, 24 h
How it was run: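 Solubility in fasted simulated intestinal fluid (FaSSIF), pH 7.2.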

[3] = molecular target: T1, Cytochrome P450 1A2 (Homo sapiens, UniProt P05177); test: Inhibition of CYP1A2 in human liver microsomes; format: ADME
T1 sequence (P05177 whole entry): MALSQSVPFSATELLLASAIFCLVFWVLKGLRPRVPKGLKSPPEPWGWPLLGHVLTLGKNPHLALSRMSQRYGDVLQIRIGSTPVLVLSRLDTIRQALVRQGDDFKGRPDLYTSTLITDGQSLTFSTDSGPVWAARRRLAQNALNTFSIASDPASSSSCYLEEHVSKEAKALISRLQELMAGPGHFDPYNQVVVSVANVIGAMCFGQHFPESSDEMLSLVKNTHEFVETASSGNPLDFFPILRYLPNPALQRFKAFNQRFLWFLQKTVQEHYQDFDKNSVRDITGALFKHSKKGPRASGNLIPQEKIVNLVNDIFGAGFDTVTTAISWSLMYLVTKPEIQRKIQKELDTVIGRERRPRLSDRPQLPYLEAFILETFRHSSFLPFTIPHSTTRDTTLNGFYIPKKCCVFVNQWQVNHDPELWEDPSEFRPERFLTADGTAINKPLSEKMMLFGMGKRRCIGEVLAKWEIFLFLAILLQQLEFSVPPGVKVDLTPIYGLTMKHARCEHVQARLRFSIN
How it was run: (§1)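 CYP1A2, 2C9, 2D6 and 3A4 inhibition measured together in a cocktail assay with human liver microsomes and known probe substrates; IC50 determined.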

[4] = molecular target: Cytochrome P450 2C9 (Homo sapiens, UniProt P11712); test: Inhibition of CYP2C9 in human liver microsomes; format: ADME; how it was run: as §1
[5] = system: Rattus norvegicus; test: Reversal of amphetamine-induced hyperlocomotion in Sprague-Dawley rat at 56.6 mg/kg, po administered for 30 mins prior to amphetamine challenge for 60 mins; format: functional
How it was run: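 Male Sprague–Dawley rats (250–375 g), food-deprived the evening before, were habituated 30 min in locomotor chambers. They were then dosed po with vehicle (20% HP-β-CD in water, pH 6–7, max 10 mL/kg) or test article, followed 30 min later by amphetamine 1 mg/kg sc, n = 6–8 per group. Photobeam breaks were counted per 5 min over 120 min. Percent reversal used t = 60–120 totals versus the vehicle + amphetamine group, reported as mean ± SE.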

[6] = system: Rattus norvegicus; test: Toxicity in Sprague-Dawley rat assessed as motor output at 30 to 100 mg/kg, po after 30 mins by rotarod test; format: organism-based; set-up: dose 30-100 mg/kg, route oral; details: in vivo, 0.5 h
How it was run: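 Male Sprague–Dawley rats (250–300 g) trained twice on a 20 rpm rotarod (120 s trials); animals below 85 s at baseline were excluded. Rats received 30, 56.6 or 100 mg/kg po in 20% HP-β-CD or vehicle (n = 6) and were tested 30 min later in a 120 s trial; time on the rod was recorded, with a 120 s cutoff.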

Chain of Cytochrome P450 2C9 (P11712 whole entry): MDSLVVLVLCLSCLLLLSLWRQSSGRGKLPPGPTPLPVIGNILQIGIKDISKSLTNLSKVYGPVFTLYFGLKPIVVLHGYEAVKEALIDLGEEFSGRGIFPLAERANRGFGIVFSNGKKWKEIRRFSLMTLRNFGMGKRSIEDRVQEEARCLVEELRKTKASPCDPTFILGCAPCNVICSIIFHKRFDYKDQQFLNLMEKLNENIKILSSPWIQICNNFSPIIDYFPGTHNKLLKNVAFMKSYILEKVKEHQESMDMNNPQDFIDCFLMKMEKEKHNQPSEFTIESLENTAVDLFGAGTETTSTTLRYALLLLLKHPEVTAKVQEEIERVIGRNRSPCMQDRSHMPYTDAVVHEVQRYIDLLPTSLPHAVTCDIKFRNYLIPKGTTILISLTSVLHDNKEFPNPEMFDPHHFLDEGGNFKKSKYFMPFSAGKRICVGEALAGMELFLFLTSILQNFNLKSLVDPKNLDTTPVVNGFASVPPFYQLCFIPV

## O=C1NCCc2nc(OCc3cccc(F)c3)ccc21
[1]
  Activity: Non-toxic
[2]
  solubility: 31 µg/mL (≈ 114 µM)
[3]
  IC50: 25.7 µM
[4]
  IC50: > 30 µM
[5]
  inhibition in vivo at 56.6 mg/kg: > 30%
[6]
  Activity: Non-toxic
